Laboratory results reported in ChEMBL document CHEMBL2396626, “Exploiting drug-resistant enzymes as tools to identify thienopyrimidinone inhibitors of human immunodeficiency virus reverse transcriptase-associated ribonuclease H” (J Med Chem, 2013).
Calls of active or inactive are those of the source. The calls are words filed in the database; no cut-off is given here.

What was measured:
[1] = target: Human immunodeficiency virus type 1 reverse transcriptase (Human immunodeficiency virus 1, UniProt Q72547); test: Inhibition of RNase H activity of wild type HIV-1 reverse transcriptase using 18 nucleotide 3'-fluorescein-labeled RNA/18 nucleotide 5'-dabsyl-labeled DNA hybrid as substrate after 10 mins by fluorescence spectrometric analysis
[2] = Inhibition of RNase H activity of HIV-1 reverse transcriptase p66/p51 T286A mutant using 18 nucleotide 3'-fluorescein-labeled RNA/18 nucleotide 5'-dabsyl-labeled DNA hybrid as substrate after 10 mins by fluorescence spectrometric analysis; design: species or system Human immunodeficiency virus 1
[3] = Inhibition of RNase H activity of HIV-1 reverse transcriptase p66/p51 V276A mutant using 18 nucleotide 3'-fluorescein-labeled RNA/18 nucleotide 5'-dabsyl-labeled DNA hybrid as substrate after 10 mins by fluorescence spectrometric analysis; design: species or system Human immunodeficiency virus 1
[4] = Inhibition of RNase H activity of HIV-1 reverse transcriptase p66/p51 C280A mutant using 18 nucleotide 3'-fluorescein-labeled RNA/18 nucleotide 5'-dabsyl-labeled DNA hybrid as substrate after 10 mins by fluorescence spectrometric analysis; design: species or system Human immunodeficiency virus 1
[5] = Inhibition of RNase H activity of HIV-1 reverse transcriptase p66/p51 R284A mutant using 18 nucleotide 3'-fluorescein-labeled RNA/18 nucleotide 5'-dabsyl-labeled DNA hybrid as substrate after 10 mins by fluorescence spectrometric analysis; design: species or system Human immunodeficiency virus 1
[6] = target: Human immunodeficiency virus type 1 integrase (Human immunodeficiency virus 1) (UniProt Q7ZJM1); test: Inhibition of HIV-1 integrase using DNA duplex as substrate at 50 uM preincubated for 10 mins prior to substrate addition measured after 1 hr
Human immunodeficiency virus type 1 integrase (Human immunodeficiency virus 1), sequence (Q7ZJM1 as listed by the source): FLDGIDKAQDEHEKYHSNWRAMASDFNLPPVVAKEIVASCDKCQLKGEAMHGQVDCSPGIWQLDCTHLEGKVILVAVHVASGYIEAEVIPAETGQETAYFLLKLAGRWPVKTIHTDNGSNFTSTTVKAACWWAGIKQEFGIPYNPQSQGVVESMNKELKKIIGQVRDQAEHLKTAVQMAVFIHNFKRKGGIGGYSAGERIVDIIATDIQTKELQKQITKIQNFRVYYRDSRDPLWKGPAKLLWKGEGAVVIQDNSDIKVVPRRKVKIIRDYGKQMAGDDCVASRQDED

[7] = target: Human immunodeficiency virus type 1 reverse transcriptase (Human immunodeficiency virus 1) (UniProt Q72547); test: Binding affinity to HIV-1 reverse transcriptase p66/p51 assessed as decrease in melting temperature at 10 uM by differential scanning fluorimetric analysis in presence of Mg2+
[8] = system: Human immunodeficiency virus type 1 reverse transcriptase (Human immunodeficiency virus 1), Q72547 [K103N]; test: Inhibition of HIV-1 reverse transcriptase K103N mutant at 50 uM
[9] = system: Human immunodeficiency virus type 1 reverse transcriptase (Human immunodeficiency virus 1), Q72547 [Y181C]; test: Inhibition of HIV-1 reverse transcriptase Y181C mutant at 50 uM
[10] = system: Human immunodeficiency virus 1; test: Inhibition of HIV-1 DNA-dependent DNA polymerase using DNA duplex as substrate at 50 uM after 15 mins by PAGE relative to control
CEM-SS = test: Cytotoxicity against human CEM-SS cells by XTT assay; format: cell-based
Summary of the method: (§1)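 Cytopathic-protection format: HIV-1 RF isolate in human T-cell line CEM-SS, with cell viability read by XTT-based assay.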

[11] = Selectivity ratio of CC50 for human CEM-SS cells to EC50 for Human immunodeficiency virus 1 RF isolate; format: ADME, cell-based
[12] = system: Human immunodeficiency virus 1; test: Antiviral activity against Human immunodeficiency virus 1 RF isolate infected in human CEM-SS cells by XTT assay; format: functional, organism-based; summary of the method: as §1
[13] = target: Human immunodeficiency virus type 1 reverse transcriptase (Human immunodeficiency virus 1) (UniProt Q72547); test: Binding affinity to HIV-1 reverse transcriptase p66/p51-RNA/DNA hybrid complex assessed as decrease in melting temperature at 10 uM by differential scanning fluorimetric analysis in presence of Mg2+
[14] = target: Human immunodeficiency virus type 1 reverse transcriptase (Human immunodeficiency virus 1) (UniProt Q72547); test: Inhibition of RNase H activity of HIV-1 reverse transcriptase using 18 nucleotide 3'-fluorescein-labeled RNA/18 nucleotide 5'-dabsyl-labeled DNA hybrid as substrate by Yonetani-Theorell plot analysis in presence of beta-thujaplicinol
Summary of the method: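 Yonetani-Theorell: RNase H rates at 250 nM RNA/DNA substrate, fixed enzyme, thienopyrimidinone 0–5 μM against β-thujaplicinol 0, 0.125, 0.25, 0.5, 1 μM; hydrolysis started with substrate, monitored 60 min; V0/Vi plotted and fitted to two-inhibitor equation with interaction term.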

Compound	IC50 [1] [nM]	IC50 [2] [nM]	IC50 [3] [nM]	IC50 [4] [nM]	IC50 [5] [nM]	inhibition [6]	ΔTm [7] [°C]	inhibition [8]	inhibition [9]	inhibition [10] [%]	CC50 (CEM-SS) [nM]	Ratio CC50/EC50 [11]	EC50 [12] [nM]	ΔTm [13] [°C]	inhibition [14]
O=c1[nH]c(-c2cc(O)ccc2O)nc2sc3c(c12)CCCCC3	1700	–	–	–	–	–	–	–	–	–	–	–	–	–	–
Cc1sc2nc(-c3ccc(C(F)(F)F)cc3)[nH]c(=O)c2c1C	1300	7500	310	> 50000	230	–	–	–	–	–	–	–	–	–	–
Cc1sc2nc(-c3cccnc3)[nH]c(=O)c2c1C	8300	–	–	–	–	–	–	–	–	–	–	–	–	–	–
O=c1[nH]c(-c2ccc(O)cc2)nc2sc3c(c12)CCCCC3	3200	6600	640	15800	650	–	–	–	–	–	–	–	–	–	–
Cc1sc2nc(-c3ccc(F)c(F)c3)[nH]c(=O)c2c1C	> 50000	–	–	–	–	–	–	–	–	–	–	–	–	–	–
O=c1[nH]c(-c2ccc(O)cc2O)nc2sc3c(c12)CCCCC3	9300	–	–	–	–	–	–	–	–	–	–	–	–	–	–
Cc1sc2nc(-c3ccc(C(=O)O)cc3)[nH]c(=O)c2c1C	1600	–	–	–	–	–	–	–	–	–	–	–	–	–	–
O=c1[nH]c(-c2ccc(O)c(O)c2)nc2sc3c(c12)CCCC3	370	460	410	290	920	inactive	0.5	Active	Active	> 60	–	–	–	–	–
CCCc1c(C)sc2nc(-c3cccc(O)c3O)[nH]c(=O)c12	1700	5700	4100	2900	3500	inactive	0.5	–	–	–	12400	4	3100	–	–
CCCCc1c(C)sc2nc(-c3ccc(O)c(O)c3)[nH]c(=O)c12	420	1100	910	490	1200	inactive	0.5	Active	Active	> 60	25400	3.2	7900	–	–
O=c1[nH]c(-c2ccc(C(F)(F)F)cc2)nc2sc3c(c12)CCCCC3	3100	7200	530	10600	540	–	–	–	–	–	–	–	–	–	–
Cc1sc2nc(-c3cc(O)cc(O)c3)[nH]c(=O)c2c1C	5200	–	–	–	–	–	–	–	–	–	–	–	–	–	–
Cc1sc2nc(-c3ccc(O)c(O)c3)[nH]c(=O)c2c1C	260	280	390	320	300	inactive	0.5	–	–	–	8900	2.3	3800	5.8	Active
Cc1sc2nc(-c3cc4ccccc4[nH]3)[nH]c(=O)c2c1C	480	960	160	> 50000	120	–	–	–	–	–	–	–	–	–	–
O=c1[nH]c(-c2ccc(O)c(O)c2)nc2sc3c(c12)CCC3	320	370	210	260	470	inactive	0.5	Active	Active	> 60	–	–	–	–	–
O=c1[nH]c(-c2ccccc2)nc2sc3c(c12)CCCCC3	4100	27900	960	41400	1300	–	–	–	–	–	–	–	–	–	–
CCCc1c(CC)sc2nc(-c3ccc(O)c(O)c3)[nH]c(=O)c12	590	820	760	500	1400	inactive	0.5	Active	Active	> 60	33700	3.7	9200	–	–
CCCc1c(C)sc2nc(-c3ccc(O)c(O)c3)[nH]c(=O)c12	490	570	560	370	800	–	0.5	–	–	–	11200	5.9	1900	–	–
Cc1sc2nc(-c3ccc(Cl)c([N+](=O)[O-])c3)[nH]c(=O)c2c1C	12000	–	–	–	–	–	–	–	–	–	–	–	–	–	–
Cc1sc2nc(-c3cc(O)ccc3O)[nH]c(=O)c2c1C	9300	–	–	–	–	–	–	–	–	–	–	–	–	–	–
Cc1sc2nc(-c3ccc(O)c(F)c3)[nH]c(=O)c2c1C	> 50000	–	–	–	–	–	–	–	–	–	–	–	–	–	–
